Measured values from ChEMBL document CHEMBL1131580, “Antihyperglycemic activities of cryptolepine analogues: an ethnobotanical lead structure isolated from Cryptolepis sanguinolenta” (1998).

Legend:
[1] = tested on: 3T3-L1; assay: In vitro glucose transport activity in 3T3-LI adipocytes at 30 uM concentration.; format: functional, Mus musculus
Summary of the method: (§1)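 Differentiated 3T3-L1 adipocytes, no added insulin, treated in triplicate for 18 h with compound at 3, 10 or 30 µM. Glucose transport expressed as % (relative to untreated); values are means of triplicate runs, significance by one-tailed independent Student's t-test.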

[2] = tested on: 3T3-L1; assay: In vitro glucose transport activity in 3T3-LI adipocytes at 10 uM concentration.; format: functional, Mus musculus; summary of the method: as §1
[3] = tested on: Mus musculus; assay: Mean body weight measured in genetically altered obese diabetic mice(db/db) at 100 mg/kg at 0 hr postdose; format: functional
Summary of the method: (§2)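 Obese diabetic C57BL/KS-db/db mice, single dose at t = 0, n = 8 per group (n = 5 for parent compound). Body weight recorded per mouse at 0 and 24 h; food intake reported as g/mouse/day. Vehicle used as negative control, metformin as positive control.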

[4] = tested on: Mus musculus; assay: Mean body weight measured in genetically altered obese diabetic mice(db/db) at 100 mg/kg at 24 hr postdose; format: functional; summary of the method: as §2
[5] = tested on: 3T3-L1; assay: In vitro glucose transport activity in 3T3-LI adipocytes at 3 uM concentration.; format: functional, Mus musculus; summary of the method: as §1
[6] = tested on: Mus musculus; assay: Change in plasma glucose levels measured in genetically altered obese diabetic mice(db/db) at 100 mg/kg at 3 hr postdose; format: functional
[7] = tested on: Mus musculus; assay: Food intake measured in genetically altered obese diabetic mice(db/db) at 100 mg/kg dose; format: functional; summary of the method: as §2
[8] = tested on: Mus musculus; assay: Change in plasma glucose levels measured in genetically altered obese diabetic mice(db/db) at 100 mg/kg at 24 hr postdose; format: functional
[9] = tested on: Mus musculus; assay: Food intake measured in genetically altered obese diabetic mice(db/db) at 100 mg/kg dose; 6 animals died; format: functional
[10] = tested on: Mus musculus; assay: Mean body weight measured in genetically altered obese diabetic mice(db/db) at 30 mg/kg at 0 h postdose; format: functional; summary of the method: as §2
[11] = tested on: Mus musculus; assay: Food intake measured in genetically altered obese diabetic mice(db/db) at 30 mg/kg dose; format: functional; summary of the method: as §2
[12] = tested on: Mus musculus; assay: Change in plasma glucose levels measured in genetically altered obese diabetic mice(db/db) at 30 mg/kg at 3 hr postdose; format: functional
[13] = tested on: Mus musculus; assay: Change in plasma glucose levels measured in genetically altered obese diabetic mice(db/db) at 30 mg/kg at 24 hr postdose; format: functional
[14] = tested on: Mus musculus; assay: Mean body weight measured in genetically altered obese diabetic mice(db/db) at 30 mg/kg at 24 h postdose; format: functional; summary of the method: as §2
[15] = tested on: Mus musculus; assay: Food intake measured in genetically altered obese diabetic mice(db/db) at 100 mg/kg dose; 2 animals died; format: functional
[16] = tested on: Mus musculus; assay: Mean body weight measured in genetically altered obese diabetic mice(db/db) at 30 mg/kg at 24 hr postdose; format: functional; summary of the method: as §2
[17] = tested on: Mus musculus; assay: Mean body weight measured in genetically altered obese diabetic mice(db/db) at 30 mg/kg at 0 hr postdose; format: functional; summary of the method: as §2

| SMILES | Glucose transport [1] | Glucose transport [2] | Mean body weight [3] | Mean body weight [4] | Glucose transport [5] | Change [6] | Food intake [7] | Change [8] | also measured |
| --- | --- | --- | --- | --- | --- | --- | --- | --- | --- |
| C[n+]1c2ccccc2c(Cl)c2oc3ccccc3c21.O=S(=O)([O-])C(F)(F)F | 107% | 114% | 40.6 g mouse-1 | 41.1 g mouse-1 | 119% | -17.9% | 4.9 g mouse-1 day-1 | -20.8% | – |
| C[n+]1c2ccccc2c(Cl)c2[nH]c3ccccc3c21.[Cl-] | 0.33% | 101% | – | – | 107% | – | – | – | – |
| C[n+]1c2ccc(F)cc2c(-c2ccccc2)c2[nH]c3ccccc3c21.[Cl-] | 116% | 215% | 40.5 g mouse-1 | 40.4 g mouse-1 | 281% | -11.2% | 5.1 g mouse-1 day-1 | -4.9% | – |
| C[n+]1c2c(c(Cl)c3ccccc31)Cc1ccccc1-2.O=S(=O)([O-])C(F)(F)F | 297% | 119% | – | – | 125% | – | – | – | – |
| [Cl-].c1ccc(C[n+]2c3ccccc3cc3[nH]c4ccccc4c32)cc1 | 161% | 781% | 39.3 g mouse-1 | 38.9 g mouse-1 | 611% | -15% | 5.1 g mouse-1 day-1 | -20% | – |
| C[n+]1c2ccc(F)cc2c(Cl)c2[nH]c3ccccc3c21.[Cl-] | 3.3% | 224% | – | – | 142% | – | – | – | – |
| C[n+]1c2ccccc2c(I)c2[nH]c3c(F)cccc3c21.[Cl-] | 0.1% | 255% | 43.4 g mouse-1 | 41.4 g mouse-1 | 129% | 19.9% | 0.7 g mouse-1 day-1 | -32.9% | – |
| C[n+]1c2ccccc2c(I)c2[nH]c3ccc(F)cc3c21.[Cl-] | 0.92% | 117% | 42.2 g mouse-1 | 41.8 g mouse-1 | 115% | -33.1% | 2.7 g mouse-1 day-1 | -13.2% | – |
| C[n+]1c2ccccc2cc2[nH]c3cc(Cl)c(Br)cc3c21.[Cl-] | 0.1% | 127% | 45.5 g mouse-1 | 44.6 g mouse-1 | 104% | -33% | 2.8 g mouse-1 day-1 | -18.9% | – |
| C[n+]1c2ccccc2cc2[n-]c3ccccc3c21.Cl [CRYPTOLEPINE HYDROCHLORIDE] | 359% | 305% | 41 g mouse-1 | 39.8 g mouse-1 | 148% | -16.4% | 0.9 g mouse-1 day-1 | -43.1% | – |
| COC(=O)c1c2ccccc2[n+](C)c2c3ccccc3n(C)c12.[I-] | 260% | 207% | – | – | 155% | – | – | – | – |
| Fc1ccc(C[n+]2c3ccccc3cc3[nH]c4ccccc4c32)cc1.[Cl-] | 323% | 248% | 40.2 g mouse-1 | 39 g mouse-1 | 168% | -36.3% | 3.1 g mouse-1 day-1 | -9.7% | – |
| C[n+]1c2ccc(F)cc2c(Nc2ccccc2)c2[nH]c3ccccc3c21.[Cl-] | 0.9% | 208% | 44.8 g mouse-1 | 44.2 g mouse-1 | 325% | -10.5% | 3.2 g mouse-1 day-1 | -10.7% | – |
| CCCC[n+]1c2ccccc2cc2[nH]c3ccccc3c21.[Cl-] | 490% | 868% | 45.8 g mouse-1 | 45.8 g mouse-1 | 561% | -33.8% | – | -2.2% | Food intake [9]: 2.6 g mouse-1 day-1; Mean body weight [10]: 38.7 g mouse-1; Food intake [11]: 6 g mouse-1 day-1; Change [12]: 4%; Change [13]: -22%; Mean body weight [14]: 38.6 g mouse-1 |
| COC(=O)c1c2ccccc2[n+](C)c2c1[nH]c1ccccc12.[I-] | 371% | 159% | – | – | 63% | – | – | – | – |
| C[n+]1c2ccc(F)cc2cc2[nH]c3ccccc3c21.[Cl-] | 443% | 360% | 43.8 g mouse-1 | 41.9 g mouse-1 | 253% | -42.5% | 0.5 g mouse-1 day-1 | -34.5% | – |
| COc1cccc2cc3[nH]c4ccccc4c3[n+](C)c12.[Cl-] | 543% | 486% | 38.4 g mouse-1 | 37.1 g mouse-1 | 237% | -8.3% | 2 g mouse-1 day-1 | -58.3% | – |
| C[n+]1c2ccc(F)cc2c(Oc2ccccc2)c2[nH]c3ccccc3c21.[Cl-] | 0.39% | 207% | 46.6 g mouse-1 | 45.2 g mouse-1 | 140% | -11.8% | 1.6 g mouse-1 day-1 | -7.5% | – |
| C[n+]1c2ccccc2cc2[nH]c3ccccc3c21.[I-] [CRYPTOLEPTINE IODIDE] | 287% | 163% | – | – | 134% | – | – | – | – |
| CC[n+]1c2ccccc2cc2[nH]c3ccccc3c21.[Cl-] | 404% | 228% | 44.6 g mouse-1 | 43.3 g mouse-1 | 197% | -23.2% | – | -26.5% | Food intake [15]: 1 g mouse-1 day-1; Food intake [11]: 5.1 g mouse-1 day-1; Change [12]: -7.7%; Mean body weight [16]: 41.2 g mouse-1; Mean body weight [17]: 41.7 g mouse-1; Change [13]: -4.1% |
| C[n+]1c2ccccc2c(Cl)c2[nH]c3cc(F)ccc3c21.[Cl-] | 6% | 159% | – | – | 107% | – | – | – | – |
| C[n+]1c2ccc(Cl)cc2c(Cl)c2[nH]c3ccccc3c21.[Cl-] | 215% | 138% | – | – | 108% | – | – | – | – |
| C[n+]1c2c(c(Sc3ccc(Cl)cc3)c3ccccc31)Cc1ccccc1-2.O=S(=O)([O-])C(F)(F)F | 122% | 110% | – | – | 108% | – | – | – | – |
| C[n+]1c2ccc(F)cc2c(Sc2ccc(Cl)cc2)c2[nH]c3ccccc3c21.[Cl-] | 13% | 154% | – | – | 128% | – | – | – | – |
| C[n+]1c2ccccc2c(Cl)c2[nH]c3ccc(-c4ccccc4)cc3c21.[Cl-] | 16% | 190% | – | – | 122% | – | – | – | – |
| C[n+]1c2ccccc2c(Cl)c2sc3ccccc3c21.O=S(=O)([O-])C(F)(F)F | 110% | 100% | – | – | 96% | – | – | – | – |
| C[n+]1c2ccccc2c(Cl)c2[nH]c3cccc(F)c3c21.[Cl-] | 6.4% | 457% | – | – | 143% | – | – | – | – |
| C[n+]1c2ccccc2c(Sc2ccc(Cl)cc2)c2oc3ccccc3c21.O=S(=O)([O-])C(F)(F)F | 141% | 142% | – | – | 118% | – | – | – | – |
| C[n+]1c2cccc(Cl)c2c(Cl)c2[nH]c3ccccc3c21.[Cl-] | 352% | 282% | – | – | 120% | – | – | – | – |
